# This is a sample that favours compounds with a hit; in the whole collection about 1.7% have one here.
# CCR6 antagonist: CCR6 receptor antagonists, primary screen, cell-based, CHO-K1, luminescence, beta-arrestin, uHTS; C-C chemokine receptor type 6 (Homo sapiens), P51684; CHO-K1 CCR6 PathHunter beta-arrestin, CCL20-stimulated; inhibition, % at 20 µM; 340,000 compounds, 0.49% hits;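 active = compounds whose inhibition of the agonist-driven luminescence signal at 20 µM reaches about 50%, limit read from the data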;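 note: cells stimulated with CCL20 at 14 nM final; plate controls were DMSO with CCL20 for no effect and DMSO without agonist for full effect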
# APJ antagonist: antagonists of human apelin receptor APJ, primary screen, CHO-K1 cells, beta-arrestin complementation, luminescence; inhibition, % at 20 µM; 330,000 compounds, 0.32% hits; P35414;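 active = inhibition above about 40% at 20 µM, limit read from the data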;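 note: cells challenged with 10 nM apelin-13 agonist together with compound; plate controls were apelin-13 plus DMSO wells for no effect and DMSO wells lacking apelin-13 for full effect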
# B2AR ag: beta2AR agonists driving receptor internalization, primary screen, cell-based, FAP fluorogen, flow cytometry; Beta-2 adrenergic receptor (Homo sapiens), P07550; Am2.2-beta2AR cells; response, % (concentration not given with the values); 340,000 compounds, 0.43% hits;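 active = response above a set limit, near 3 SD of response in nonfluorescent compounds, cut at about 42% in these data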
# Target sequence (P07550 whole entry, looked up): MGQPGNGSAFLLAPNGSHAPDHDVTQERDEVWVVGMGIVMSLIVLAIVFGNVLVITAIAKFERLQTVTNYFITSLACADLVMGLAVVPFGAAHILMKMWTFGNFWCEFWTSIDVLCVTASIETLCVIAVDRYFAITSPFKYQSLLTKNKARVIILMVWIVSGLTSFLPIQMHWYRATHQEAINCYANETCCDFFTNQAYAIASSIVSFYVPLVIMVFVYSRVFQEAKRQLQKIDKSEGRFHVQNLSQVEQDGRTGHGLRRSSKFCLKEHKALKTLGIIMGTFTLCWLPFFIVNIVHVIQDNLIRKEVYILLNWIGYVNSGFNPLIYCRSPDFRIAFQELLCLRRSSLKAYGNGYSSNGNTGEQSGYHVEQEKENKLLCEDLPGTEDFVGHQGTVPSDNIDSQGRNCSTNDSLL
# CXCR6 block: CXCR6 receptor inhibitors, primary screen, cell-based, beta-arrestin, luminescence, CHO-K1 PathHunter, 1536-well | C-X-C chemokine receptor type 6 (Homo sapiens), O00574 | inhibition, % at 20 µM | 360,000 compounds, 0.36% hits | AID 602244, 2012; in the data active = inhibition above about 34%, passing the limit was not always enough;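 note: antagonist mode with CXCL16 agonist at 10 nM final; 0% = 10 nM CXCL16 with DMSO and 100% = unstimulated wells without agonist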
# APJ agonist: agonists of human apelin receptor APJ, primary screen, CHO-K1 cells, PathHunter beta-arrestin, luminescence | P35414 | 0% DMSO wells, 100% apelin | activation, % at 20 µM | 330,000 compounds, 0.11% hits | AID 2520, 2010;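 active = activation more than six SD over the plate average, tested at 20 µM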;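 note: 0% = DMSO alone and 100% = apelin-13 at 10 nM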
#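 Test system: CHO-K1 APJ beta-arrestin complementation cell line | Compound: Single test compound dose, 20 µM final, 1% DMSO | Incubation: Compound 90 min 25 °C, reagent 1 h | Measured by: beta-gal luminescence | Read-out basis: APJ–arrestin association signal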
# PfGluPho inh: PfG6PD enzyme inhibitors, primary screen, biochemical, fluorescence intensity, uHTS; glucose-6-phosphate dehydrogenase-6-phosphogluconolactonase (Plasmodium falciparum 3D7); PfGluPho enzyme, NADPH resazurin-diaphorase fluorescence; inhibition, % at 20 µM; 350,000 compounds, 0.78% hits; AID 504690, 2011;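 active = inhibition reaching at least a set limit at 20 µM in the primary screen, cut at about 59% in these data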;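 note: 0% = DMSO wells with substrate and 100% = DMSO wells lacking glucose-6-phosphate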
# An asterisk follows results filed as active; nt = no result given; ! = repeats disagree.
SMILES,CCR6 antagonist,APJ antagonist,B2AR ag,CXCR6 block,APJ agonist,PfGluPho inh
Cn1c(=O)c(=O)n(C)c2cc(S(=O)(=O)NCCOc3ccccc3Cl)ccc21,11,40*,-4,4,-4,-8
O=C(NN1C(=O)/C(=C/c2cccc(O)c2)SC1=S)c1ccccc1O,15,-16,6,-1,-2,-42
COc1cc(C(=O)C(=O)c2cc(OC)c(O)c(OC)c2)cc(OC)c1O,-1,20,-5,-2,-2,4
CCOC(=O)c1ccc(NC(=O)c2ncn3c2C(=O)NC[C@@H]3C)cc1,nt,nt,nt,-17,nt,-3
N#Cc1cc(Sc2ccccn2)c(Sc2ccccn2)cc1C#N,15,2,58*,5,-2,23
CCOC(=O)c1c(SCCN2CCCC2)n(-c2ccccc2)c(=S)n(-c2ccccc2)c1=O,105*,nt,53*,88*,nt,8
COc1ccc(-c2coc3c(C(=O)Nc4cccc(NS(C)(=O)=O)c4)cccc23)c(C)c1,nt,nt,nt,-1,nt,nt
CCCCCCOc1ccc(/C(C)=N/NC2=NCCN2)cc1[N+](=O)[O-],27,15,11,-20,-2,-6
Cn1cc(/C=C2\SC(=O)NC2=S)c2ccccc21,53*,29,10,36,-5,6
O=C1N=c2ccccc2=C1c1sc(Nc2ccc(O)cc2)nc1O,57*,nt,3,50*,nt,-21
Cc1ccccc1NC(=O)COC(=O)c1cc(S(=O)(=O)N2CCOCC2)ccc1C,19,8,-8,-10,-1,10
O=C(NNc1c2ccccc2nc2ccccc12)c1cccc(O)c1,60*,27,-6,24,-1,-8
O=C(c1[nH]c(C(F)(F)F)nc1-c1ccccc1)N1CCN(c2ncc(C(F)(F)F)cc2Cl)CC1,nt,nt,nt,4,nt,nt
Cc1cccc(/C=C2/Sc3ccc(C(=O)NCCN4CCCC4)cc3NC2=O)c1,-1,7,29,-2,5,57
O=C1C(Cl)=C(Nc2ccc3cn[nH]c3c2)C(=O)c2ccccc21,78*,nt,104*,56*,nt,36
CSc1cnn(-c2ccccc2)c(=O)c1SC,-10,2,1,4,-1,2
COc1ccc(NS(=O)(=O)c2cc([N+](=O)[O-])ccc2NN=Cc2ccccc2OCC(=O)O)cc1,38,36,4,30,-7,-11
CCN1C(=O)/C(=C/C=C2\C=CN(CC)c3ccccc32)SC1=S,53*,nt,15,34,nt,32
Cc1ccc(C(=O)N2CCN(c3ncc(C(F)(F)F)cc3Cl)CC2)s1,9,12,-6,-4,-1,4
O=C(/C=C/c1ccccc1)NNc1ccc(Cl)cc1,12,62*,8,7,-8,-6
CN1CCN(c2ccc(NC(=S)NC(=O)c3cccc4c(Br)cccc34)cc2)CC1,50,6,23,9,-1,-3
O=C(CCC(C(=O)c1ccccc1)c1ccccc1)c1ccccc1 (stereo unspecified),nt,nt,nt,-2,nt,-22
Nc1c(S(=O)(=O)O)cc(NC(=O)c2ccccc2)c2c1C(=O)c1ccccc1C2=O,55*,1,16,29,-1,0
COc1ccc(-n2nc(C#N)c(Cl)cc2=O)cc1,36,40,90*,38,-6,7
COc1ccc(C(O)c2nc(-c3cccc(NC(C)=O)c3)cs2)cc1 (stereo unspecified),nt,nt,nt,-4,nt,nt
SMILES,CCR6 antagonist,APJ antagonist,B2AR ag,CXCR6 block,APJ agonist,PfGluPho inh
O=C(N/N=C/c1cccc([N+](=O)[O-])c1O)c1cccs1,64*,15,-6,24,-6,-39
CCCc1sc(N/N=C/c2ccccn2)nc1-c1ccc(F)cc1,69*,18,-2,37,-6,25
CC(C)(C)c1ccc(CC(=O)N2CCC2(C)C(=O)NS(=O)(=O)c2cccc(F)c2)cc1 (stereo unspecified),nt,nt,nt,-5,nt,nt
CCOC(=O)C1=CCN(S(=O)(=O)c2ccccc2C)C1c1cccc(C)c1 (stereo unspecified),nt,nt,nt,4,nt,nt
CS(=O)(=O)N1c2ccccc2[C@]2(Br)C[C@H]3C(=O)N[C@@H](Cc4ccccc4)C(=O)N3[C@H]12,9,-40,-2,-14,-3,-7
CCN1CCN(C(=O)CN(C)S(=O)(=O)c2ccc(Cl)cc2)CC1,4,34,-4,-6,-3,-8
CCN1/C(=C\C=C2\C(=O)N(c3ccccc3)C(=S)N2C)Sc2ccccc21,63*,nt,-6,40*,nt,14
Cc1ccn2c(Nc3ccc4c(c3)OCO4)c(-c3ccccn3)nc2c1,25,18,-1,20,-2,53
C=CCc1cccc(CNn2cnnc2)c1O,20,16,0,62*,-4,-2
CC(C)(C)c1nnc(N/N=C/c2ccc(Br)cc2)n(N)c1=O,-1,-19,70*,1,3,7
O=P(NC1CCCCC1)(c1ccccc1)c1ccccc1,6,nt,-3,-1,nt,-2
O=C(N/N=C1\C/C(=N\NC(=O)c2ccncc2)c2ccccc21)c1ccncc1,56*,-18,10,30,5,6
C#CCOCCOCCOCCNc1nc(N2CCN(C(=O)CCCCCCCCCCNC(=O)[C@H]([C@@H](C)CC)n3cc(CCCCCN)nn3)CC2)nc(N2CCN(C(=O)CCCCCCCCCCNC(=O)[C@H](CO)n3cc(CCCCCN)nn3)CC2)n1,-12,26,17,-2,0,61*
Cc1ccc(N/C(N)=N/c2nc(C)cc(N3CCCCC3)n2)c(C)c1,3,-23,26,2,28*,-7
Cn1cnc2nc(Cl)nc(Cl)c21,4,nt,62*,-2,nt,-11
C[C@H](O)[C@@H]1CN2CCc3c([nH]c4ccc(-c5ccc6c(c5)OCO6)cc34)[C@@H]2C[C@@H]1N(C)C(=O)Nc1cc(Cl)cc(Cl)c1,nt,nt,nt,-5,nt,-6
Cc1nc(N/N=C/c2ccccn2)sc1C,46,nt,nt,nt,nt,22
Cc1cc(/C=C\c2ccc3cc(N(C)C)ccc3[n+]2C)c(C)n1-c1ccccc1,51*,11,nt,22,14,14
CCCCS(=O)(=O)/C=C\C1C2C=CC(C2)C1S(=O)(=O)CCCC (stereo unspecified),1,-6,-2,4,-4,-10
CCOC(=O)c1csc(Nc2nc3ccc(F)cc3s2)n1,27,42*,13,17,-14,-3

# Screening results deposited in PubChem BioAssay by several laboratories.
